From ChEMBL document CHEMBL1151213, “Yucca schidigera bark: phenolic constituents and antioxidant activity” (J Nat Prod, 2004)

Columns and labels:
Assay type in all cases: functional
[1] = Antioxidant activity against beta-carotene and linoleic acid assessed as inhibition of bleaching of beta-carotene at 60 mins by autooxidation assay; parameters: concentration or dose not given beside the values
Procedure, shortened: (§1)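 Heat-induced oxidation of an aqueous emulsion of β-carotene, linoleic acid and Tween 20, held at 50 °C for 3 h. β-Carotene bleaching was followed by A470 at intervals. AA = [1 − (A0 − At)/(A00 − A0t)] × 100, taking absorbances with and without test sample at start and at time t. Run in triplicate; BHT served as positive control.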

[2] = Antioxidant activity against beta-carotene and linoleic acid assessed as inhibition of bleaching of beta-carotene at 120 mins by autooxidation assay; parameters: concentration or dose not given beside the values; procedure, shortened: as §1
[3] = Antioxidant activity against ABTS radical assessed as TEAC units
Procedure, shortened: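 ABTS radical cation solution diluted in PBS pH 7.4 to A734 0.70, equilibrated at 30 °C. Samples in methanol at 0.3, 0.5, 1, 1.5 and 2 mM; reaction started by adding diluted ABTS to sample. Percent inhibition of A734 versus methanol blank plotted against concentration, in triplicate. Value is Trolox concentration with the same capacity as 1 mM sample.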

SMILES | Activity [1] [%] | Activity [2] [%] | Activity [3] [mM] | inhibition [1] [%]
Oc1ccc(/C=C/c2cc(O)cc(O)c2)cc1 | 24.9 | 45.9 | 1.9 | –
O=C1Oc2cc(O)cc(/C=C/c3ccc(O)cc3)c2[C@]12c1c(O)cc(O)cc1O[C@@H]2c1ccc(O)cc1 | 76.3 | 72.1 | 1.09 | –
O=C1[C@@H](c2ccc(O)cc2)Oc2cc(O)cc(O)c2[C@@]12c1c(O)cc(O)cc1[C@H](O)[C@H]2c1ccc(O)cc1 | 40.6 | 43.4 | 1.04 | –
O=c1c(O)c(-c2ccc(O)c(O)c2)oc2cc(O)cc(O)c12 | – | – | 2.6 | –
COc1c(O)cc(/C=C/c2cc(O)cc(O)c2)cc1O | 3.1 | 2.9 | 2.25 | –
O=C1Oc2cc(O)cc(/C=C/c3ccc(O)cc3)c2[C@@]12c1c(O)cc(O)cc1O[C@@H]2c1ccc(O)cc1 | 52.6 | 72.1 | 0.96 | –
O=C1Oc2cc(O)c3c(c2[C@]12c1c(O)cc(O)cc1O[C@@H]2c1ccc(O)cc1)O[C@H](c1ccc(O)cc1)[C@H](O)C3 | 24.4 | 51 | 1.79 | –
COc1c(O)cc(/C=C/c2cc(O)cc3c2[C@@]2(C(=O)O3)c3c(O)cc(O)cc3O[C@@H]2c2ccc(O)cc2)cc1O | 59.5 | 71.7 | 1.6 | –
COc1c(O)cc(/C=C/c2cc(O)cc(O)c2)c2c1OC(=O)[C@@]21c2c(O)cc(O)cc2O[C@@H]1c1ccc(O)cc1 | 74.3 | 79.3 | 1.85 | –
COc1c(O)cc(/C=C/c2cc(O)cc3c2[C@]2(C(=O)O3)c3c(O)cc(O)cc3O[C@@H]2c2ccc(O)cc2)cc1O | – | 66.2 | 1.42 | 66.4
